Assay results reported in paper PMC2886848 (Science (New York, N.Y.), 2009).
Entries after “also recorded” stand apart in the source; their conditions may differ.

Tests used:
[1] = target: T1, procaspase-3 (Homo sapiens, UniProt P42574); assay: procaspase-3 autoproteolytic activation, fluorogenic Ac-DEVD-AFC activity assay; format: biochemical
T1 sequence (P42574 1-277): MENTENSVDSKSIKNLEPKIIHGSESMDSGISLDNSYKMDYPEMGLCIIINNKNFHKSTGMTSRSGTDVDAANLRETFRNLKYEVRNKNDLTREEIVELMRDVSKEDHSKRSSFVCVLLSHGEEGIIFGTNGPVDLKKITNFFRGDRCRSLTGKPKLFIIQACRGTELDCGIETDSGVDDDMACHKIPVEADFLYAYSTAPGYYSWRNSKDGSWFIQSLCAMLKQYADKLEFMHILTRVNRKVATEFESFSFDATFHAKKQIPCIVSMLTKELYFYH

[2] = target: T2, procaspase-6 (Homo sapiens, UniProt P55212); assay: procaspase-6 activation, fluorogenic Ac-VEID-AFC activity assay; format: biochemical
T2 sequence (P55212 1-293): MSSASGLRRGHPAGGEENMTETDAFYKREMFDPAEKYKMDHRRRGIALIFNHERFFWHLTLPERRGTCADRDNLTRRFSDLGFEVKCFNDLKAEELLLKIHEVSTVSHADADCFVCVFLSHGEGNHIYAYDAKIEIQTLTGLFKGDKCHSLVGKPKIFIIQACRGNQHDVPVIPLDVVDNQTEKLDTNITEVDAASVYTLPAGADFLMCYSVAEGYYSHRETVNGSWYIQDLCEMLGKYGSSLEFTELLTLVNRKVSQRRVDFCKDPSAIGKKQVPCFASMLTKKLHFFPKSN

[3] = tested on: procaspase-7; assay: procaspase-7 activation, fluorogenic Ac-DEVD-AFC activity assay; format: biochemical; details: procaspase-7 100 nM; 1 nM granzyme B, 25 μM 1541 or 100 μM PAC-1
Outline: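 Procaspase-7 (100 nM) was incubated at 37 °C with 1 nM granzyme B, DMSO, 100 μM reference procaspase activator or 25 μM test compound. Activity was sampled every 20 minutes by adding fluorogenic substrate Ac-DEVD-AFC.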

[4] = target: T1, procaspase-3; details: caused through chelation of inhibitory zinc ion in some assay buffers; cited from earlier work
[5] = tested on: BT549 cells; assay: time course of cell viability in BT549 cells; format: cell-based; details: 25 μM 1541, 1541C, 1541D; 1 μM STS; 100 μM etoposide; 1541 and STS after 4 hours
Outline: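 p53-deficient BT549 breast cancer cells (2,000) were exposed to 25 μM test compound or either of two analogs, 1 μM staurosporine, 100 μM etoposide or DMSO (final 0.5%). Cell viability was assayed at 2, 4, 6, 8, 12 and 24 h.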

[6] = tested on: BT549 cells; assay: time course of DEVDase activity in BT549 cells; format: cell-based; details: 25 μM 1541, 1 μM STS
Outline: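 p53-deficient BT549 breast cancer cells (2,000) were treated with 25 μM test compound or analogs, 1 μM staurosporine, 100 μM etoposide or DMSO (final 0.5%). Executioner caspase (DEVDase) activity was measured at 2, 4, 6, 8, 12 and 24 h.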

[7] = tested on: BT549 cells; assay: cytochrome C release in cytoplasmic extracts of BT549 cells; format: cell-based; details: 25 μM 1541, 1 μM STS, harvested every 3 hours
[8] = tested on: wild type (A3) Jurkat cells; assay: cell viability of wild type; format: cell-based, human; details: 25 μM 1541, 1 μM STS, 100 ng/ml FasL
Outline: (§1)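 Wild-type (A3) and caspase-8-deficient (I9.2) human Jurkat cells (100,000 cells) were exposed to 25 μM test compound, 1 μM staurosporine or 100 ng/ml FasL. Cell viability was assayed every 2 hours.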

[9] = tested on: caspase-8 deficient Jurkat cells (I9.2); assay: cell viability of caspase-8 deficient; format: cell-based, human; details: 25 μM 1541, 1 μM STS, 100 ng/ml FasL
Outline: as §1

[10] = tested on: wild type murine embryonic fibroblasts (MEF); assay: histone ELISA apoptosis assay in wild type MEFs; format: cell-based; details: 1 μM STS, 25 μM 1541, 12 hours
Outline: (§2)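 Wild-type and Bak−/−/Bax−/− double-knockout murine embryonic fibroblasts (5,000 cells) were treated at 37 °C with 1 μM staurosporine, 25 μM test compound or DMSO (final 0.5%). Apoptosis was measured after 12 h by histone sandwich ELISA on lysates, which detects histone solubilisation from DNA fragmentation.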

[11] = tested on: Bak−/−/Bax−/− double knockout (DKO MEFs); assay: histone ELISA apoptosis assay in Bak−/−/Bax−/− DKO MEFs; format: cell-based, murine; details: 1 μM STS, 25 μM 1541, 12 hours
Outline: as §2

[12] = tested on: BT549 cells; assay: protection against 1541-induced apoptosis with caspase inhibitors in BT549 cells; format: cell-based; details: preincubation with inhibitor 0.78 to 100 μM, then 25 μM 1541, 24 hours
Outline: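 BT549 cells (2,500) were preincubated overnight with Biotin-DEVD-FMK (caspase-3/-7 inhibitor) or Biotin-VAD-FMK (pan-caspase inhibitor) at 0.78 to 100 μM. Cells were then switched to fresh medium containing 25 μM test compound plus the same inhibitor concentration. Viability was assayed after 24 h at 37 °C.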

[13] = tested on: C163A procaspase-3; assay: cleavage of inactive C163A procaspase-3 by granzyme B; format: biochemical; details: C163A 250 nM, granzyme B 0.5 nM, alone or with 1541 25 μM
[14] = tested on: procaspase-3 mutants (S198A, T199A and S205A); assay: activation of procaspase-3 alanine mutants; format: biochemical; details: 5 hours, 25 μM 1541 or 1 nM granzyme B, 37 °C
Outline: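 Wild-type procaspase-3 and active-site alanine mutants (S198A, T199A, S205A), chosen by alanine scanning near the active site, were incubated 5 h at 37 °C with 25 μM test compound, 1 nM granzyme B or DMSO. Activation was sampled by kinetic assays started with fluorogenic substrate Ac-DEVD-AFC.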

[15] = target: T2, procaspase-6; details: cited from earlier work

## C=CCc1cccc(/C=N/NC(=O)CN2CCN(Cc3ccccc3)CC2)c1O [PAC-1]
[1]
  activation of procaspase-3 (in words): no detectable increase in activity or self-proteolysis
[2]
  activation of procaspase-6 (in words): no detectable increase in activity or self-proteolysis
[3]
  activation of procaspase-7 (in words): no detectable increase in activity or self-proteolysis
[4]
  activation of procaspase-3 seen for PAC-1: ~ 2 fold

## CN[C@@H]1C[C@H]2O[C@@](C)([C@@H]1OC)n1c3ccccc3c3c4c(c5c6ccccc6n2c5c31)C(=O)NC4 [STS, staurosporine]
[5]
  induction of apoptosis / cell death in BT549 (in words): near complete apoptosis
[6]
  DEVDase activity in BT549 (in words): significantly higher
  time of peak DEVDase activity: 8 h
[7]
  mitochondrial cytochrome C release (in words): much greater and more rapid mitochondrial cytochrome C release
[8]
  apoptosis in wild type Jurkat cells (in words): comparable to 1541
[9]
  apoptosis in caspase-8 deficient Jurkat cells (in words): somewhat slower
[10]
  apoptosis in wild type MEFs (in words): susceptible
[11]
  apoptosis in DKO MEFs (in words): completely resistant

## COc1cc([C@@H]2c3cc4c(cc3[C@@H](O[C@@H]3O[C@@H]5CO[C@@H](C)O[C@H]5[C@H](O)[C@H]3O)[C@H]3COC(=O)[C@H]23)OCO4)cc(OC)c1O [etoposide]
[5]
  induction of apoptosis / cell death in BT549 (in words): much slower apoptosis

## DEVD-FMK
[12]
  block of 1541-induced apoptosis (in words): completely blocked apoptosis

## granzyme B: a natural proteolytic activator of procaspase-3
[1]; 1 nM granzyme B, procaspase-3 100 nM
  time to full activation of the zymogen: ≤ 90 min
[3]
  activation of procaspase-7 (in words): robustly activated and fully processed
[13]
  cleavage of C163A procaspase-3 after 30 minutes: ~ 10%
  cleavage of C163A procaspase-3 after 60 minutes: 20%
[14]
  activation of S198A, T199A and S205A procaspase-3 (in words): efficiently activated; also recorded: wild type activity
[15]
  activation of procaspase-6 by granzyme B (in words): resistant

B1: FasL: a specific inducer of the extrinsic pathway (protein, UniProt P48023 130-281, looked up)
Tumor necrosis factor ligand …: QIGHPSPPPEKKELRKVAHLTGKSNSRSMPLEWEDTYGIVLLSGVKYKKGGLVINETGLYFVYSKVYFRGQSCNNLPLSHKVYMRNSKYPQDLVMMEGKMMSYCTTGQMWARSSYLGAVFNLTSADHLYVNVSELSLVNFEESQTFFGLYKL
[8]
  apoptosis in wild type Jurkat cells (in words): active
[9]
  apoptosis in caspase-8 deficient Jurkat cells (in words): not in caspase-8 deficient cells
